Assay outcomes from PubChem BioAssay.
Kir21 block – Kir2.1 (mouse) channel inhibition; P35561; HEK293-Kir2.1, FluxOR thallium flux fluorescence; stronger effect = lower value; B-score at 10 µM; hit rate 0.85% among 310,000;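 active = fluorescence ratio B-score at or below minus 3 SD of library scores, with starting-brightness B-score within 2 SD, cut at about -4.2 in these data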;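 note: channel flux triggered by added potassium and thallium sulfate stimulus; B-score of peak minus minimum fluorescence over baseline after thallium stimulus; more negative B-score means stronger Kir2.1 block with less thallium influx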
hERG protect – compounds protecting human hERG from proarrhythmic drug block; Q12809; CHO-hERG, FluxOR thallium flux, dofetilide IC70 present; activation (rescue from dofetilide block), less the hit threshold, % at 10 µM; hit rate 0.51% among 310,000;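 active = activation above the mean of controls blocked by dofetilide plus 5 SD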;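 note: thallium influx through hERG after potassium depolarization seen as dye fluorescence rise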
KCNK3 inh – human KCNK3 channel inhibition, primary screen; CHO-KCNK3 thallium flux, FluxOR fluorescence; stronger effect = lower value; B-score at 10 µM; hit rate 0.84% among 340,000;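 active = B-score under library mean minus 4 SD, starting fluorescence ratio at most library mean plus 5 SD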;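 note: more negative B-score means stronger inhibition of thallium flux through KCNK3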
KCNQ1 pot – potentiators or activators of human KCNQ1 potassium channel | P51787 | CHO-K1 KCNQ1, thallium flux FluxOR fluorescence; stronger effect = higher value | B-score at 10 µM | hit rate 0.35% among 310,000 | AID 2648;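 active = fluorescence ratio B-score, a plate-corrected score, at least three library SD, with initial intensity B-score within 5 SD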
Target sequence (P51787 whole entry, looked up): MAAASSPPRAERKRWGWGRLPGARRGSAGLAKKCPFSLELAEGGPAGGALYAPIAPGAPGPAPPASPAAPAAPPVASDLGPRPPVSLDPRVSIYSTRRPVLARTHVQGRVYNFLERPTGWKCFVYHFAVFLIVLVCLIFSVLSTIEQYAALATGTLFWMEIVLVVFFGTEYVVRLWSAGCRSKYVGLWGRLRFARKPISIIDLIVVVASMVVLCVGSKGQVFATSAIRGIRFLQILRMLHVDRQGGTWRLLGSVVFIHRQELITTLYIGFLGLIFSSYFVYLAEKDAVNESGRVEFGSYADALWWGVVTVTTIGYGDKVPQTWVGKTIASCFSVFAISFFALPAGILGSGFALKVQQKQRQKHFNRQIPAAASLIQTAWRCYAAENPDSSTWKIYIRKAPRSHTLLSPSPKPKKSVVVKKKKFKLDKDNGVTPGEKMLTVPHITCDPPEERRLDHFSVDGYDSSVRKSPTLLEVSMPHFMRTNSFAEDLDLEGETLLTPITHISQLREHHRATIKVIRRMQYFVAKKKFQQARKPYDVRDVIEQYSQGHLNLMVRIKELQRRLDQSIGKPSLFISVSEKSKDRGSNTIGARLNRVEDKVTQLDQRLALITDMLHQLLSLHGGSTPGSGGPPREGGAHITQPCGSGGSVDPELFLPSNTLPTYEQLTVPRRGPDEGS
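Material: CHO-K1 cells stably expressing KCNQ1. Medium: assay buffer for compound exposure, DMSO matched across wells. Reagent: K+/Tl+ depolarizing stimulus. Compound dosing: single-concentration screen. Times: 37 °C overnight plating, 90-min dark dye load, 20-min compound pretreatment. Technique: FluxOR Tl+ flux fluorescence.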
KCNK9 inh – blocks the human KCNK9 two-pore domain potassium channel; HEK293 KCNK9, FluxOR thallium flux fluorescence; stronger effect = lower value; B-score at 10 µM; Q9NPC2; hit rate 1.2% among 310,000; AID 488922;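 active = ratio B-score over 3 SD below the library mean, with starting fluorescence within 5 SD of its mean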;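 note: negative B-score means less thallium flux so channel inhibition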
KCNQ1 inh – blocks the human KCNQ1 potassium channel | P51787 | hit rate 1.3% among 310,000 | B-score at 10 µM | CHO-K1 KCNQ1, FluxOR thallium flux fluorescence; stronger effect = higher value;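 active = compounds whose thallium flux B-score, printed positive for inhibition, exceeds three library SD while starting fluorescence stays within three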;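 note: channel opened by potassium depolarization with thallium stimulus after 20 min compound exposure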
KCNK9 inh conf – human KCNK9 inhibitor confirmation | HEK293 KCNK9 cells, FluxOR thallium flux fluorescence | shares compounds with KCNK9 inh | inhibition, % at 10 µM | hit rate 43% among 4,900;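 active = thallium signal inhibited by more than 5 SD of the compound-free buffer control wells, on both duplicate plates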;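 note: 0% = assay buffer control wells without compound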
Kir2-1 spec – selectivity of KCNK9 modulators against mouse Kir2.1; shares compounds with KCNK9 inh; Kir2.1 cells, FluxOR thallium flux fluorescence; inhibition, % at 10 µM; hit rate 4% among 4,900; AID 492993;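 active = thallium signal drop more than 5 SD beyond the mean of the no-compound control wells, seen in both duplicate plates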;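 note: signal is fluorescence rise after thallium addition divided by baseline fluorescence; plate controls were assay buffer only for no effect and full block by chlorpromazine control for full effect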
KCNK9 uninduced – second counter-screen for KCNK9 modulators: effect in non-induced cells; shares compounds with KCNK9 inh; non-induced KCNK9-HEK293, FluxOR thallium flux; inhibition, % at 10 µM; hit rate 40% among 4,900;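 active = thallium signal drop beyond 5 SD of the untreated control mean, on both duplicate plates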;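 note: plate controls were buffer only IC0 wells for no effect and SID17386958 at its maximal inhibitory level for full effect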
KCNK3 confirm – confirmation of human KCNK3 two-pore domain potassium channel inhibitors; shares compounds with KCNK3 inh; CHO-KCNK3 thallium flux, FluxOR fluorescence; 0% buffer, 100% carvedilol maximal block; ratio percent of control, % at 10 µM; hit rate 99% among 2,400; AID 651638;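 active = ratio percent of control, averaged over triplicates, above buffer control mean plus 5 SD, cut at about 64% in these data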;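 note: ratio is the fluorescence rise from min to max over baseline after thallium stimulus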
KCNK3 uninduced – KCNK3 inhibitor counter-screen hit in non-induced cells; shares compounds with KCNK3 inh; non-induced KCNK3 parental cells, FluxOR thallium flux; stronger effect = lower value; thallium flux ratio (lower = more inhibition) at 10 µM; hit rate 40% among 2,400; AID 651747;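 active = thallium flux ratio, averaged over three wells, more than 5 SD below the buffer control mean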;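 note: host cells are CHO cells without KCNK3 induction; ratio is peak minus trough fluorescence over baseline then normalized to buffer controls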
* marks the source's active call; other numbers are inactive results; i = inactive; nt = no result given. Hits are enriched below; roughly 3.7% of the tested compounds scored in any of these assays.

SMILES | Kir21 block | hERG protect | KCNK3 inh | KCNQ1 pot | KCNK9 inh | KCNQ1 inh | KCNK9 inh conf | Kir2-1 spec | KCNK9 uninduced | KCNK3 confirm | KCNK3 uninduced
O=C(Nc1nccs1)c1ccc(CSc2ccccc2)o1 | 1.16 | -9.9 | i | i | i | i | nt | nt | nt | nt | nt
S=C(Nc1ccccc1)N1CCOCCOCCN(C(=S)Nc2ccccc2)CCOCCOCC1 | 0.67 | -5.4 | -9.08* | i | -10.6* | i | 28.5%* | i | i | 96.0* | 0.135*
CN(C(=O)c1ccco1)c1nnc(C23CC4CC(CC(C4)C2)C3)s1 | 1.14 | -11.8 | i | i | i | i | nt | nt | nt | nt | nt
Cc1cc(C)n2nc(CNS(=O)(=O)c3ccc(CC(C)C)cc3)nc2n1 | -0.33 | -11.5 | i | i | i | i | nt | nt | nt | nt | nt
CC1(c2ccc(OC(F)F)cc2)NC(=O)N(CC(=O)N2c3ccccc3NC(=O)C2(C)C)C1=O (stereo not drawn) | nt | nt | i | nt | nt | nt | nt | nt | nt | nt | nt
COc1ccc(CNC2CCCc3ccccc32)cc1OC (stereo not drawn) | 0.25 | -11.2 | i | i | i | i | nt | nt | nt | nt | nt
CCOc1ccccc1NC(=O)C(Sc1ccccc1)c1ccccc1 (stereo not drawn) | 2.83 | -15.9 | -8.71* | i | -8.38* | i | i | i | 40.0%* | 95.3* | 0.155*
CCCc1cc(C(=O)Cc2ccc(F)cc2)c(O)cc1O | -1.64 | -24.7 | -8.79* | i | -10.3* | i | 60.5%* | i | 37.5%* | 107.7* | i
CCCC[C@H]1COCCS(=O)(=O)N1Cc1ccc(Br)cc1 | -3.06 | -6.5 | i | i | -8.32* | i | 37.0%* | i | 42.5%* | nt | nt
CCCCCCCCCC[n+]1cccc2c3ccccc3ccc21 | -9.05* | -19.5 | i | i | -15* | i | 73.0%* | i | 35.5%* | 71.7* | i
CCN(CC)C(=O)Oc1nnc(SC(C)C)n1-c1ccc(Cl)c(Cl)c1 | 2.22 | -11.3 | i | i | i | i | nt | nt | nt | nt | nt
Cc1cccc(N2CC(C(=O)Nc3ccc(S(=O)(=O)Nc4nccs4)cc3)CC2=O)c1C (stereo not drawn) | -0.72 | -8.4 | i | i | i | i | nt | nt | nt | nt | nt
CC(=O)N1N=C(N)SC1(C)C | 0.35 | -18.6 | i | i | i | i | nt | nt | nt | nt | nt
COc1ccccc1C(=O)Oc1ccc(C(C)(C)C)cc1 | -2.3 | -12.6 | -9.1* | i | i | i | i | i | i | 92.7* | 0.157*
O=C(NC1CCCCC1)c1c2c(nc3ccccc13)CCC2 | -0.94 | -11.0 | i | i | i | i | nt | nt | nt | nt | nt
COC(=O)CCC(C(=O)CN1C(=O)c2ccccc2C1=O)N1C(=O)c2ccccc2C1=O (stereo not drawn) | nt | nt | i | nt | nt | nt | nt | nt | nt | nt | nt
O=C(c1sc2ccccc2c1Cl)N1CCN(c2ccccc2F)CC1 | -0.62 | -7.3 | i | i | i | i | i | i | i | nt | nt
COC(=O)c1ccc(CSc2nc(-c3ccco3)cc(C(F)(F)F)n2)o1 | 0.76 | -9.4 | i | i | -10.6* | i | 38.5%* | i | 45.0%* | 115.3* | 0.148*
Clc1nc(-c2ccccc2)cc(-c2ccc(Br)cc2)n1 | -1.37 | -15.9 | -9.8* | i | -12.4* | 6* | 55.0%* | i | 51.0%* | 103.3* | i
O=C(Nc1cccc(-c2cc3ccccc3oc2=O)c1)c1ccc(Br)o1 | 1.04 | -10.6 | -10.7* | i | -8.67* | i | 33.5%* | i | i | 121.3* | 0.15*
Cc1ccc(C(=O)c2c(NC(=O)c3ccccc3C)sc(C)c2C)cc1 | -0.29 | -10.3 | i | i | i | i | i | i | i | nt | nt
CNCCCOc1ccc(C)cc1Br | -1.23 | -15.2 | i | i | i | i | nt | nt | nt | nt | nt
CCOc1ccccc1NC(=O)c1ccc2ccccc2c1 | 0.52 | -8.2 | -9.74* | i | -10.6* | i | 63.5%* | i | 32.5%* | 113.0* | i
CCOC(=O)c1c(-c2ccc(-c3ccccc3)cc2)csc1NC(=O)C1C2CCC(O2)C1C(=O)O (stereo not drawn) | 0.68 | -9.0 | i | i | i | i | i | i | i | nt | nt
O=C(Nc1ccc(Cl)cn1)c1ccccc1SCc1ccccc1 | 0.11 | -6.0 | -10.9* | i | -15.1* | i | 77.5%* | i | 47.0%* | 128.3* | 0.152*
SMILES | Kir21 block | hERG protect | KCNK3 inh | KCNQ1 pot | KCNK9 inh | KCNQ1 inh | KCNK9 inh conf | Kir2-1 spec | KCNK9 uninduced | KCNK3 confirm | KCNK3 uninduced
Cc1ccc(C(=O)NCC2CCCO2)cc1S(=O)(=O)N1CCCCC1 (stereo not drawn) | 0.27 | -9.8 | i | i | i | i | nt | nt | nt | nt | nt
CC1CCC(C(C)C)C(OC(=O)Cn2c(-c3ccc(Cl)cc3)[n+](C)c3ccccc32)C1 (stereo not drawn) | -14.8* | -35.5 | -11.2* | i | -12.2* | 10* | 66.5%* | 80.0%* | i | 119.0* | i
O=C(Nc1cccc(OC(F)(F)F)c1)c1ccc(Br)o1 | -0.34 | -14.9 | -9.56* | i | -10.2* | i | 44.0%* | i | i | 116.0* | i
CCCc1cc(=O)c2ccc(OC/C(C)=N/O)cc2o1 | 0.76 | -2.1 | i | i | i | i | nt | nt | nt | nt | nt
Cc1noc(C)c1CSc1nc2ccccc2c(=O)n1-c1ccc(Cl)cc1 | 0.07 | -6.0 | i | i | i | i | i | i | i | nt | nt
O=C(Nc1cccc(-c2nnc(-c3ccco3)o2)c1)C(c1ccccc1)c1ccccc1 | -1.8 | -15.1 | -12.8* | i | -19.8* | 10* | 71.5%* | i | 30.0%* | 135.0* | 0.106*
CCCCC[C@H](O)/C=C/[C@H]1CCC(=O)[C@@H]1CCCCCCC(=O)N1CCCCC1CO (stereo partly drawn) | -0.1 | -4.1 | i | i | -11.6* | i | 60.0%* | i | i | 84.7* | i
O=C(Nc1ccc(Oc2ccc(NC(=O)Nc3ccccc3Cl)cc2)cc1)Nc1ccccc1Cl | 1.35 | -4.1 | i | i | i | i | nt | nt | nt | nt | nt
CC1CCC(C(C)C)C(OC(=O)COC(=O)c2cccn2C)C1 (stereo not drawn) | -1.03 | -20.7 | -8.76* | i | -12.7* | i | 59.0%* | i | 27.0%* | 107.7* | i
C/C(=N\NC(=O)COc1ccc(C(C)(C)C)cc1)c1cc2ccccc2o1 | 0.68 | -3.2 | i | i | i | i | i | i | i | nt | nt
O=C(Nc1cccc(F)c1)c1ccc(Br)o1 | -0.36 | -6.9 | i | i | i | i | nt | nt | nt | nt | nt
